From PubChem
JMJD2C inh: inhibitors of human GASC-1 (JMJD2C) demethylase. inhibition, % at 2.35 µM. 330,000 compounds, 0.069% hits. GST-JMJD2C(1-420) H3K9me3 demethylation, DELFIA europium. AID 2099. Q9H3R0;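 active = more than half of a compound's replicate wells show inhibition beyond 50%, single wells judged on their own value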;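 note: signal counts dimethyl H3K9 product captured on neutravidin plate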
T cell modulator: T cell immune modulators affecting CD8 T cell-vesicle binding; 2C CD8+ T cell-vesicle binding, flow cytometry; hits give low values; response (vesicle binding), % at 7 µM; 330,000 compounds, 0.068% hits; AID 2052;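 active = response, share of CD8 T cells binding vesicles, and their 90th percentile fluorescence all below set limits, cut at about 80% in these data, passing the limit was not always enough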;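 note: values below 100% mean blocked vesicle binding to the CD8+ T cells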
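Assay system – 2C mouse CD8+ T cells · Also added – QL9-loaded Drosophila micro-vesicles · Timing – Cell–vesicle co-incubation 1.5 h at 37 °C, staining 20 min on ice · Signal – flow cytometry of vesicle-bound cells · Measure – percent CD8+ FL2 mean versus row control · Controls – Peptide-free naked vesicles (low) and QL9 vesicles with 0.7% DMSO vehicle (high)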
Rtt109 HAT inh: C. albicans Rtt109 histone acetyltransferase inhibition; inhibition, % at 34.9 µM; purified Rtt109/Vps75, ThioGlo CoA-SH fluorescence, 4 h; 330,000 compounds, 0.16% hits; Q5AAJ8;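 active = inhibition of at least 50% in every replicate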
Target sequence (Q5AAJ8 whole entry, looked up): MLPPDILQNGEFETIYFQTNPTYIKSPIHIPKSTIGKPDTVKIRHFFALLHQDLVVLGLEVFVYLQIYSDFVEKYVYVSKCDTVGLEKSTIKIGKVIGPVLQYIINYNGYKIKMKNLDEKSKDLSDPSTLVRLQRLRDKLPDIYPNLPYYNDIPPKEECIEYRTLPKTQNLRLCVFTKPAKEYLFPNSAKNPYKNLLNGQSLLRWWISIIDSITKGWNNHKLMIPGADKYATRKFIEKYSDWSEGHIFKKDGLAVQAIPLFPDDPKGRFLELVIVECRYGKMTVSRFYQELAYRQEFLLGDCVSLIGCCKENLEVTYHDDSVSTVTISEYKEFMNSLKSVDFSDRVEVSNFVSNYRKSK
NR3A LBD binder: modulates the human NR3A ligand-binding domain | NR3A LBD differential scanning fluorimetry, Tm shift; 0% = protein alone, 100% = glycine-bound protein | Tm shift relative to glycine control, % at 25 µM | 340,000 compounds, 2.5% hits;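 active = melting temperature shift of at least 10% of the positive control shift, at one fixed dose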
Large screens that a line does not name were inactive. Only some compounds are listed: those with a hit (about 2.8% of all), similar ones and a draw of the others.

O=C1CC(c2ccccc2)CN1C(=O)c1ccccc1 (stereo not given)	NR3A LBD binder 13
O=c1nc2onnc2c(C=NO)[nH]1	none (no result: JMJD2C inh, T cell modulator)
C#CCOCCOCCOCCNc1nc(N2CCN(C(=O)CCCCCCCCCCNC(=O)[C@H]([C@@H](C)CC)n3cc(CCCCN=C(N)N)nn3)CC2)nc(N2CCN(C(=O)CCCCCCCCCCNC(=O)[C@H](CO)n3cc(CCCCCN)nn3)CC2)n1	Rtt109 HAT inh 87, NR3A LBD binder 17
CCOc1ccc2nc(SCC(=O)c3ccc(O)cc3O)sc2c1	NR3A LBD binder 16
Cc1ccc(C(C(=O)NC(C)(C)C)N(Cc2ccco2)C(=O)Cn2nnc(-c3cccs3)n2)cc1 (stereo not given)	NR3A LBD binder 12
COc1ccc(NC(=O)Nc2nnc(-c3ccco3)s2)cc1	none
CCC(C)Sc1nnc(NS(=O)(=O)Cc2ccccc2)s1 (stereo not given)	none
COc1ccc(CN(C2CC2)S(=O)(=O)c2ccccc2Br)cc1	NR3A LBD binder 13 (no result: JMJD2C inh, T cell modulator)
COc1ccc(Cl)cc1C(=O)Nc1ccc(S(=O)(=O)N2CCCC2)cc1	NR3A LBD binder 19.6
C/C(=N\N=C(/C)c1cccc(N)c1)c1cccc(N)c1	none (no result: Rtt109 HAT inh)
Cc1cccc(NC(=O)Cn2c(O)c(N=NC(=O)c3ccccc3O)c3ccccc32)c1	NR3A LBD binder 21
Cc1ccc(/C(O)=C2\C(=O)C(=O)N(C)C2c2cccc([N+](=O)[O-])c2)cc1 (stereo not given)	none
O=C(COC(=O)c1ccc(O)cc1O)NC(=O)NCc1ccccc1	none (no result: JMJD2C inh)
Cc1ccc(-c2nn(-c3ccccc3)cc2/C=N/O)cc1	none
COc1cc(NC(=O)c2ccc(N)nc2)cc(C(=O)Nc2cccc(C(F)(F)F)c2)c1	NR3A LBD binder 30
COc1ccc(CC(=O)N2CCc3cc(OC)c(OC)cc3C2O)cc1OC (stereo not given)	NR3A LBD binder 10
CN(C)CCCn1c2c(c(SCC(=O)Nc3cccc4ccccc34)nc1=O)CCCC2	none
COc1ccc(Nc2nc3ccccc3s2)cc1	NR3A LBD binder 29
N/C(=N\c1nc2ccccc2o1)NC(=O)c1ccccc1	none
CCSc1nnc(-c2ccc(Cl)cc2Cl)o1	NR3A LBD binder 15.7
O=[N+]([O-])c1ccc(Nc2ccc3ccccc3c2)nc1	NR3A LBD binder 38
CCOc1ccc(NC(=O)CN(C)C(=O)CCNC(=O)c2ccco2)cc1OCC	none
CCn1c2ccccc2c2cc(NC(=O)c3cccc([N+](=O)[O-])c3)ccc21	NR3A LBD binder 17
CN1CCN(S(=O)(=O)c2cccc(C(=O)N3CCN(c4ccccc4F)CC3)c2)CC1	none
Oc1ccc(C2=NN(c3ccccc3)C(c3ccc(F)cc3)C2)cc1 (stereo not given)	NR3A LBD binder 20.5
Cc1ccc(S(=O)(=O)N/N=C/c2c(C)nn(-c3ccccc3)c2C)cc1	none
Cc1cc(C)c(NC(=O)CNC(=O)COC(=O)CNC(=O)c2ccc(Cl)cc2Cl)c(C)c1	none
CC(C)COC(=O)COc1cc(Cl)c(Cl)cc1Cl	none (no result: Rtt109 HAT inh, NR3A LBD binder)
Cn1ncc2c(=O)[nH]c(N)nc21	none (no result: JMJD2C inh, T cell modulator)
COc1ccc(/C(N)=N/OC(=O)c2cccs2)cc1OC	NR3A LBD binder 22
CC1Cc2ccccc2N1C(=O)COC(=O)c1ccc(N(C)C)cc1 (stereo not given)	none
COc1ccc(C(CNC(=O)CNC(=O)c2cccc(C)c2)N2CCCCC2)cc1 (stereo not given)	none (no result: JMJD2C inh, T cell modulator)
Cc1ccc(-c2nc(CS(=O)CC(=O)NCCN3CCCCC3C)c(C)o2)cc1 (stereo not given)	none
Cc1ccccc1Nc1ccc([N+](=O)[O-])cn1	none
COc1ccccc1NC(=O)Nc1ccc2c(c1)CCC2	none
COc1ccccc1NC(=O)CN1CCN(CC(=O)Nc2ccc(Cl)c(C(F)(F)F)c2)CC1	none (no result: JMJD2C inh, T cell modulator)
CC(=O)c1ccc(NC(=S)Nc2ccc(Br)c(Cl)c2)cc1	NR3A LBD binder 29.3
O=C(O)c1ccccc1-c1ccc(/C=c2\sc3nc4cc(Br)cnc4n3c2=O)o1	NR3A LBD binder 16
Cc1nc(SCC(=O)N(CC(C)C)C2CCS(=O)(=O)C2)c2c(C)c(C)sc2n1 (stereo not given)	none
CS(=O)(=O)Nc1ccc(C(=O)Nc2cccc([N+](=O)[O-])c2)cc1	NR3A LBD binder 21
COc1ccc(NC(=O)Nc2nnc(-c3ccncc3)s2)cc1	NR3A LBD binder 11
CC(C)CCNC(=O)NC(=O)COC(=O)/C=C/c1cccc([N+](=O)[O-])c1	none
CCOc1ccc(CN2CCNC(=O)C2CC(=O)NCCN2CCOC2=O)cc1 (stereo not given)	NR3A LBD binder 16
Nc1c(N=Nc2cccc(Cl)c2)c(=O)[nH]n1-c1ccccc1	none
Cc1cccc(CNc2ccc(S(=O)(=O)N3CCCCC3)cc2)c1	none
CC12CC3CC(C)(C1)CC(C(=O)N1CCN(C(=O)C4CCCO4)CC1)(C3)C2 (stereo not given)	none
O=C(Nc1ccc(S(=O)(=O)N2CCc3ccccc3C2)cc1)C1CCCO1 (stereo not given)	none
Cc1ccc(C(=O)N/N=C/c2ccc(-c3cccc(Cl)c3)o2)cn1	none
Cc1cc2occ(CC(=O)N(C)CC(=O)Nc3c(C)cccc3C)c2cc1C	none
C#Cc1ccc(CN2CCN(CCCc3ccccc3)C(CCO)C2)cc1 (stereo not given)	none
O=C(Nc1cccc([N+](=O)[O-])c1)c1ccc(-c2ccccc2)cc1	NR3A LBD binder 25
COc1ccc(-c2csc(Nc3ccc(S(N)(=O)=O)cc3)n2)cc1	NR3A LBD binder 23
Cc1ccc(NC(=O)CN(C)S(=O)(=O)c2ccc3c(c2)c(=O)n(C)c(=O)n3C)cc1	none
O=C(CCc1ccc(S(=O)(=O)NCCc2ccccc2)cc1)NCc1ccc2c(c1)OCO2	none
COc1ccc(CNCc2cccc3ccccc23)cc1	none
O=C(Nc1ccccc1)c1cc2ccc3ccccc3c2s1	NR3A LBD binder 33.0
CCOc1ccccc1N1CCN(C(=O)CCNS(=O)(=O)c2ccccc2F)CC1	NR3A LBD binder 41
N#Cc1c(N)nc2c(c1-c1ccncc1)CCCCCC2	NR3A LBD binder 36
COc1cccc(Nc2nc(-c3cccs3)nc3ccccc23)c1	NR3A LBD binder 21 (no result: Rtt109 HAT inh)
Cc1ccc(C(=O)Nc2nc3ccccc3s2)s1	NR3A LBD binder 18 (no result: T cell modulator)
CC(=O)Nc1ccc(C2CC(c3ccc(Cl)cc3)=NN2c2ccccc2)cc1 (stereo not given)	NR3A LBD binder 14.9
CN(C)CCNC(=S)Nc1ccc(-c2nc3ccccc3[nH]2)cc1	none
O=C(CNC(=O)OCc1ccccc1)Nc1ccc(F)cc1	none
CCCN(CCC)S(=O)(=O)c1ccc(C(=O)Nc2cc3oc4ccccc4c3cc2OC)cc1	none
COc1ccccc1C(CNC(=O)c1cccc(NS(=O)(=O)c2ccc(C)c(F)c2)c1)N1CCCC1 (stereo not given)	none
C=CCCC1CN(CCCC)S(=O)(=O)c2c(F)cccc2O1 (stereo not given)	NR3A LBD binder 18.1 (no result: JMJD2C inh, T cell modulator)
CC(Sc1ccc(Cl)cc1)C(=O)NCC(c1ccco1)N1CCCCC1 (stereo not given)	none
O=S(=O)(c1ccc(Cl)cc1)N1CCN(C(=S)Nc2ccc(F)c(Cl)c2)CC1	NR3A LBD binder 18
